Measured values published in ChEMBL document CHEMBL4033639, “Synthesis, biochemical evaluation, and molecular modeling studies of aryl and arylalkyl di-n-butyl phosphates, effective butyrylcholinesterase inhibitors” (Bioorg Med Chem, 2017).

Legend:
[1] = molecular target: Cholinesterase (Equus caballus, UniProt P81908); assay: Inhibition of horse serum BChE using butyrylthiocholine as substrate by spectrophotometry
Summary of the method: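 Initial rates monitored continuously at 412 nm (ε 14,150 M-1 cm-1), background from no-enzyme reaction. KI from dependence of observed rate constant on inhibitor concentration (typically twelve); at least three determinations averaged.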

[2] = molecular target: Cholinesterase (Equus caballus) (UniProt P81908); assay: Reversible inhibition of horse serum BChE at Ki using 25 mM of butyrylthiocholine as substrate preincubated for 1 min followed by substrate addition by spectrophotometry relative to control
Chain of Cholinesterase (Equus caballus) (P81908 whole entry): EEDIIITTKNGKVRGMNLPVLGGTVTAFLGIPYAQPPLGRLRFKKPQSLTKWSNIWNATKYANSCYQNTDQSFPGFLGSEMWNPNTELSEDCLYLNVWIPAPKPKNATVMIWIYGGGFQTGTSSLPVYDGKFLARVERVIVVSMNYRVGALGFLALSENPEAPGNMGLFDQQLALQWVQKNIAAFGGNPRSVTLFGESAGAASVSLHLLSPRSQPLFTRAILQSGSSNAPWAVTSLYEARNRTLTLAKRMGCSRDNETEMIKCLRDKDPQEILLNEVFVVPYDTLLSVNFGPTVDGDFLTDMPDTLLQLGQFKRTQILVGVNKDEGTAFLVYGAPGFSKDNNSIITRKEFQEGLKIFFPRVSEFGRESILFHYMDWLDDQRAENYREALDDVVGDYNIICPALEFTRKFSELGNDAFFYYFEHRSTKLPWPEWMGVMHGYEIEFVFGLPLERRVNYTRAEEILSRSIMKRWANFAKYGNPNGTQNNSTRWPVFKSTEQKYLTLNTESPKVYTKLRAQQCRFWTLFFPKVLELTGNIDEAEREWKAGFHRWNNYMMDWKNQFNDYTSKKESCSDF

[3] = species on record: Bos taurus; assay: Inhibition of bovine pancreas alpha-chymotrypsin using N-benzoyl-l-tyrosine ethyl ester as substrate by spectrophotometry relative to control
Summary of the method: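 Enzyme (fresh 5 units/mL stock in ice-cold 1 mM HCl) added to start; initial rates read continuously at 256 nm, no-enzyme background subtracted. Rate with compound divided by control rate; at least two determinations with independently prepared inhibitor solutions, averaged.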

[4] = molecular target: Acetylcholinesterase (Electrophorus electricus) (UniProt O42275); assay: Inhibition of electric eel AChE at 500 uM using acetylthiocholine as substrate by spectrophotometry relative to control
Chain of Acetylcholinesterase (Electrophorus electricus) (O42275 24-633 limits assumed): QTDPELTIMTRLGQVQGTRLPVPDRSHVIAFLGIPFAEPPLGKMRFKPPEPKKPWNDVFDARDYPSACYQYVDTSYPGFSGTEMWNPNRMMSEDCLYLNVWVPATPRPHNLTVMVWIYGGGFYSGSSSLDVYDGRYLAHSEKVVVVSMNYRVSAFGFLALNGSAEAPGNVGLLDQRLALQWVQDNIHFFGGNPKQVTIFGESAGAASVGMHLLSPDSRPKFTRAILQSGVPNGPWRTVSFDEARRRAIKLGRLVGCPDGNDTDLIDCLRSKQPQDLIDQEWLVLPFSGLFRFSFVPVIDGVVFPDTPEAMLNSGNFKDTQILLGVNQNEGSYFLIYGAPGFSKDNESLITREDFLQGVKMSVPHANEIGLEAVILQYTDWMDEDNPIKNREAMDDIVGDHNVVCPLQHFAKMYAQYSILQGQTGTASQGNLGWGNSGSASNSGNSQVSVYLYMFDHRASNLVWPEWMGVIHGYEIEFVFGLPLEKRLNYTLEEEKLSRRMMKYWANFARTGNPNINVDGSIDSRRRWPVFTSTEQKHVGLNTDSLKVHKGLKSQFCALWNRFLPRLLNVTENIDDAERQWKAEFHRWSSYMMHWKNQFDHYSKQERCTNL
Summary of the method: (§1)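 Ellman method at 25 °C: 100 mM sodium phosphate pH 7.5, 1 mM MgCl2, 0.2 mM DTNB, BSA, 100 µM acetylthiocholine, 2% methanol. Inhibitor 500 µM final; reaction started with AChE (10 nM final); initial rates monitored at 412 nm. Rate divided by 2% methanol no-inhibitor control; at least three determinations with independently prepared inhibitor solutions, averaged.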

[5] = molecular target: Cholinesterase (Equus caballus) (UniProt P81908); assay: Inhibition of horse serum BChE at 500 uM using butyrylthiocholine as substrate by spectrophotometry relative to control
Summary of the method: as §1, with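 “butyrylthiocholine,” for “acetylthiocholine,”, “equine serum BChE” for “AChE”, “rates” for “rates monitored”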

Chain of Cholinesterase (P81908 whole entry): as the sequence (P81908 whole entry) above

| Structure (SMILES) | Ki [1] [µM] | fold change (FC) [2] | fold change (FC) [3] | fold change (FC) [4] | fold change (FC) [5] |
| --- | --- | --- | --- | --- | --- |
| CCCCCOP(=O)(OCCCCC)Oc1ccccc1 | 6 |  |  |  |  |
| CCCCOP(=O)(OCCCC)Oc1cc(C)cc(C)c1 | 1 | 0.83 | 0.95 | 1 | 0.01 |
| CCCCOP(=O)(OCCCC)Oc1ccc(C)cc1 | 8 | 0.94 | 0.96 | 0.89 | 0.02 |
| CCCCOP(=O)(OCCCC)OCc1ccc(C)cc1 | 14 | 0.92 | 0.92 | 0.87 | 0.04 |
| CCOP(=O)(OCC)Oc1ccccc1 [PHOSPHORIC ACID DIETHYL ESTER PHENYL ESTER] | 1590 |  |  |  |  |
| CCCCOP(=O)(OCCCC)OCc1ccccc1 | 2 | 0.92 | 0.97 | 1 | 0.01 |
| CCCCOP(=O)(OCCCC)OCCc1ccccc1 | 53 | 0.97 | 0.89 | 1.02 | 0.11 |
| CCCOP(=O)(OCCC)Oc1ccccc1 | 45 to 80 |  |  |  |  |
| CCOP(=O)(OCC)Oc1cc(C)cc(C)c1 | 583 |  |  |  |  |
| CCCCOP(=O)(OCCCC)Oc1ccccc1 | 45 to 80 |  |  |  |  |
| CCCCOP(=O)(OCCCC)OCc1ccccc1C | 72 | 0.95 | 0.94 | 0.98 | 0.04 |
| CCOP(=O)(OCC)Oc1ccc2ccccc2c1 | 147 |  |  |  |  |
| CCCCOP(=O)(OCCCC)Oc1ccc(C)c(C)c1 | 9 | 0.93 | 0.94 | 1.04 | 0.04 |
| CCCCOP(=O)(OCCCC)Oc1cc(C)c(C)c(C)c1 | 11 | 0.88 | 0.84 | 1.09 | 0.09 |
| CCCCOP(=O)(OCCCC)Oc1cccc(C)c1 | 16 | 0.94 | 0.89 | 0.99 | 0.15 |
| CCCCOP(=O)(OCCCC)Oc1ccc2ccccc2c1 | 1.9 | 0.8 | 0.76 | 1.05 | 0.01 |
| CCCCOP(=O)(OCCCC)Oc1cccc2ccccc12 | 22 | 0.71 | 0.93 | 1.07 | 0.21 |
| CCCCOP(=O)(OCCCC)OCc1cccc(C)c1 | 24 | 0.95 | 0.94 | 0.86 | 0.12 |
| CCCCOP(=O)(OCCCC)Oc1ccccc1C | 50 | 0.91 | 0.92 | 0.99 | 0.27 |
